In publication PMC2118398 (The Journal of Experimental Medicine, 2006):

Columns and labels:
[1] = target: CXCR7 (SDF-1 binding site on MCF-7 cells) (Homo sapiens, UniProt P25106); test: Radioligand
CXCR4 (CEM-NKr cells) = CXCR4 (CEM-NKr cells) (Homo sapiens, UniProt P61073); test: 125I SDF-1 competition binding to CEM-NKr cells
How it was run: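 Whole CEM-NKr cells were incubated with 125I SDF-1 in the presence of unlabeled SDF-1α, a CXCR4 antagonist, or a CXCR7 antagonist as competitors. Cell-bound radioactivity was counted in a γ counter.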

CEM-NKr cells [2] = test: Calcium mobilization in CEM-NKr cells; type: cell-based, human; settings: unpublished data
How it was run: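 Cells were loaded with the ratiometric intracellular dye Indo-1, and the calcium response was recorded on addition of SDF-1α.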

CEM-NKr cells [3] = test: Cell migration of CEM-NKr cells; type: cell-based, human; settings: unpublished data
How it was run: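 Cells in chemotaxis buffer (HBSS with Ca2+, Mg2+, 0.1% BSA) were placed above a 3 or 5 μm pore filter, sized to the cells, with chemokine in the lower chamber. After 90 min at 37°C, filters were removed, CyQuant was added to the lower chamber, and migrated cells were read at 540 nm.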

[4] = target: CXCR7 on human cervical carcinoma HeLa cells (Homo sapiens, UniProt P25106); test: 125I SDF-1 binding profile on HeLa cells; settings: Fig. 3 B; 100 nM chemokine, 10 μM small molecules
Chain of CXCR7 on human cervical carcinoma HeLa cells (P25106 whole entry): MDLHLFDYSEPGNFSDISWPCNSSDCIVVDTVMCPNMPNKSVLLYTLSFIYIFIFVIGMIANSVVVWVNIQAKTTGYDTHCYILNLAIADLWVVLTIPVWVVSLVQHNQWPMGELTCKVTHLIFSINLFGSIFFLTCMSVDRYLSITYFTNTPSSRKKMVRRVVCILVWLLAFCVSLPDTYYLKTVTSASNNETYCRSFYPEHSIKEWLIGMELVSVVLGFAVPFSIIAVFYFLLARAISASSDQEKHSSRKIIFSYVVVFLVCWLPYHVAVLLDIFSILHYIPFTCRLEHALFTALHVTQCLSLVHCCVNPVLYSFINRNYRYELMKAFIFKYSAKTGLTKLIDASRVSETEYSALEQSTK
How it was run: (§1)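 Intact cells bound 125I SDF-1 with or without 100 nM unlabelled chemokine, 10 μM CXCR7 antagonist or 10 μM CXCR4 antagonist. Cell-bound radioactivity was counted in a γ counter. CXCR7 binding was taken as binding displaced by unlabelled ligand or the CXCR7 antagonist but not by the CXCR4 antagonist.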

[5] = target: CXCR7 (SDF-1 binding site on fetal liver cells) (Mus musculus, UniProt P56485); settings: 125I SDF-1
Chain of CXCR7 (SDF-1 binding site on fetal liver cells) (P56485 whole entry): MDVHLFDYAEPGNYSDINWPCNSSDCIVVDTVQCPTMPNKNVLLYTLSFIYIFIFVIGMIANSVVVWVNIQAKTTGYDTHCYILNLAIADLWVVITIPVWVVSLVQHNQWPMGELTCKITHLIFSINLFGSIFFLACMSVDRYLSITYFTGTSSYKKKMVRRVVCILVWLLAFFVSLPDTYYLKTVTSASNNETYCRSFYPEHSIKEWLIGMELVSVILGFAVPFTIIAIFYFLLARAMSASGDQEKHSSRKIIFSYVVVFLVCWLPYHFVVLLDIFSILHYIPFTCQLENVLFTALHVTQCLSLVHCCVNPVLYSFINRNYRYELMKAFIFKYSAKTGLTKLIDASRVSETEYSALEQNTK

human CXCR7 (RDC1) = human CXCR7 (RDC1) (Homo sapiens, UniProt P25106); test: Radioligand; type: binding
Chain of human CXCR7 (RDC1) (P25106 whole entry): as the sequence (P25106 whole entry) above

[6] = target: CXCR7 on mouse B cell lymphoma BCL1 (Mus musculus, UniProt P56485); test: 125I SDF-1 binding profile on BCL1 cells; settings: Fig. 3 B; 100 nM chemokine, 10 μM small molecules
Chain of CXCR7 on mouse B cell lymphoma BCL1 (P56485 whole entry): as the sequence (P56485 whole entry) above
How it was run: as §1

MCF-7 cells [7] = test: Calcium mobilization in MCF-7 cells; type: cell-based, human; settings: agonist response
How it was run: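 Cells were loaded with the ratiometric dye Indo-1 and stimulated with 10 nM SDF-1α. The intracellular calcium trace was recorded around ligand addition. The analysis was reproduced in at least 10 independent studies.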

MCF-7 cells [8] = test: Cell migration of MCF-7 cells; type: cell-based, human; settings: agonist response
How it was run: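 Cells in HBSS with Ca2+, Mg2+ and 0.1% BSA were placed above a filter (3 or 5 μm pores, chosen by cell size) in a 96-well microchamber, with chemokine below. After 90 min at 37°C in humidified air, the filter was removed. Cells in the lower chamber were quantified with CyQuant fluorescence at 540 nm.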

[9] = test system: human lung carcinoma A549; test: A549 human lung carcinoma xenograft model; type: in vivo, mouse; settings: 2 mg/kg intraperitoneally every 2 d; vs vehicle control, P < 0.005

Chain of CXCR7 (SDF-1 binding site on MCF-7 cells) (P25106 whole entry): as the sequence (P25106 whole entry) above
Chain of CXCR4 (CEM-NKr cells) (P61073 whole entry): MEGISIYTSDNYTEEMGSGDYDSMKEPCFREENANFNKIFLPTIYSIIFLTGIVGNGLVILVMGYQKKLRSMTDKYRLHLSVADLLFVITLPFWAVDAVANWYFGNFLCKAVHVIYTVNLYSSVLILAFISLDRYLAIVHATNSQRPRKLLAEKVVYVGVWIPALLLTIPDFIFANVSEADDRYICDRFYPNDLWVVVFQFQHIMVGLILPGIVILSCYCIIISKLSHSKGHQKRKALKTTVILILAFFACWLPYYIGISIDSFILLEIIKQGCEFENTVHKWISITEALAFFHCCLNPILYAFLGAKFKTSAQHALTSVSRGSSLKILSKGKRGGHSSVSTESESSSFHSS

Mig: chemokine Mig (CXCL9), thought to bind only CXCR3
inhibition of 125I I-TAC binding to MCF-7 cells (in words) [1]: no inhibitory effect | inhibition of 125I SDF-1 binding to MCF-7 cells (in words) [1]: no inhibitory effect

c1cc(CN2CCCNCCNCCCNCC2)ccc1CN1CCCNCCNCCCNCC1 [AMD3100]
inhibition of 125I SDF-1 binding to MCF-7 cells (in words) [1]: not to MCF-7 cells | inhibition of 125I SDF-1 binding to CEM-NKr cells (in words) (CXCR4 (CEM-NKr cells)): inhibited binding | inhibition of SDF-1-induced calcium mobilization in CEM-NKr cells (CEM-NKr cells [2]): inhibited all functions | inhibition of SDF-1-induced cell migration of CEM-NKr cells (CEM-NKr cells [3]): inhibited all functions

IP10: chemokine IP10 (CXCL10), thought to bind only CXCR3
inhibition of 125I I-TAC binding to MCF-7 cells (in words) [1]: no inhibitory effect | inhibition of 125I SDF-1 binding to MCF-7 cells (in words) [1]: no inhibitory effect

I-TAC: CXC chemokine interferon-inducible T cell α chemoattractant, also known as CXCL11
inhibition of 125I SDF-1 binding to HeLa cells [4]: inhibited | inhibition of 125I SDF-1 binding to MCF-7 cells (in words) [1]: strongly displaced | inhibition of the SDF-1 binding site of E13 embryos of CXCR4-/- mice [5]: inhibited | inhibition of 125I SDF-1 binding to RDC1 (CXCR7) transfectants (in words) (human CXCR7 (RDC1)): blocked | inhibition of 125I SDF-1 binding to BCL1 cells [6]: inhibited | chemokine-induced calcium mobilization in MCF-7 cells (MCF-7 cells [7]): failed to induce | chemokine-induced migration of MCF-7 cells (MCF-7 cells [8]): failed to induce

N[C@@H](Cc1ccc(N(CCCl)CCCl)cc1)C(=O)O [Melphalan]
tumor volume at 49 d, A549 model (positive control) [9]: reduced tumor volume
